B1: tRNA (parent)
chain: GUUCCGUUGGCGUAAUGGUAACGCGUCUCCCUCCUAAGGAGAAGACUGCGGGUUCGAGUCCCGUACGGAACG

This note sets out measurements from the RNAGym collection of RNA variant scans (doi:10.1126/science.aae0568).

Variants at the floor of the assay were thinned out.

The data set covers variants of B1. Nature of the data set: yeast fitness relative to wild type (ratio to wild type); higher = fitter; tRNA-Arg(CCU), competitive growth, 37 C, YPD. The method, boiled down: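 Variants of the tRNA-Arg(CCU) gene were chemically synthesised with a 3% per-site mutation rate across 69 sites and placed at the native genomic locus in Saccharomyces cerevisiae. Six parallel replicates of the pooled strains were competed in YPD at 37°C for 24 hours, and gene amplicons from the start and end populations were read by 100-nucleotide paired-end sequencing. Darwinian fitness relative to wild type was derived from changes in genotype frequencies. Genotypes required ≥ 100 starting reads, and estimates < 0.5 were set to 0.5.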
With A36G G48A C49G U59A, the yeast fitness is ≤ 0.5.
For C5U G17C G52A, the yeast fitness came out at 0.61.
Take C24U C55G C66A: the yeast fitness is ≤ 0.5.
On to G9C G41A C60G A65G, for which the yeast fitness was ≤ 0.5.
The value for G10A G18A A69C was ≤ 0.5.
For the variant U3C U13A A20C C30G C31A G67C, the yeast fitness is ≤ 0.5.
Regarding G10A G17A A37U, the yeast fitness is ≤ 0.5.
As to G18C A45G G50U U53A, the yeast fitness was ≤ 0.5.
Turning to A20U U47A A70G, the yeast fitness was 0.62.
With C24G A37G, the yeast fitness worked out at 0.612.
For the variant C5A G17C C46G C55U, the yeast fitness is ≤ 0.5.
The value for G12C A20U G25A U59A was ≤ 0.5.
With C30A A43G A69U, the yeast fitness was found to be 0.618.
Consider C4G C11U A14G C55G G68C, for which the yeast fitness is ≤ 0.5.
With C5A C11G A42U U53A, the yeast fitness is ≤ 0.5.
On to A21G G38C A40U G44C G67A A69C, for which the yeast fitness is ≤ 0.5.
Consider U3A C24G U47C A57U, for which the yeast fitness is ≤ 0.5.
As for G17A C22U A45G C46U, the yeast fitness is 0.538.
On to C4G C5A C11U C27G A65U G68U, for which the yeast fitness was ≤ 0.5.
The value for C5G A14U C49U C61U was ≤ 0.5; that for C27U C31U A40U A45U C49G A65C was ≤ 0.5; that for C24G A42G A69U was ≤ 0.5.
With U3A A14C C46G, the yeast fitness was ≤ 0.5.
Regarding U26A C31G A36U A65U, the yeast fitness was determined as 0.681.
C34U A45C: the yeast fitness stood at 0.6.
Take C24A U47A A70U: the yeast fitness is ≤ 0.5.
As for G39C A42G G63A, the yeast fitness was ≤ 0.5.
On to G12A C29G C34U A36C C61A, for which the yeast fitness stood at 0.553.
Regarding C5A G10C U19C C24G, the yeast fitness is ≤ 0.5.
As for C4U C49G, the yeast fitness worked out at 0.874.
For the variant U13G C49A G52C, the yeast fitness is ≤ 0.5.
In the case of U8G C31U C33G U47A G50U, the yeast fitness amounted to 0.608.
C11U U26A: the yeast fitness was determined as 0.999.
As to G9C U28A C46U A70U, the yeast fitness is 0.615.
Take U53C C60U A69C: the yeast fitness stood at 0.57.
In the case of U3A C4U U7A C24U C60U, the yeast fitness is ≤ 0.5.
Take U59A C61U: the yeast fitness was 0.711.
For the variant C4G C24G U26G G39C C49G A65G, the yeast fitness is ≤ 0.5.
The result for U2C A21U U35A G41C U47A G67C reads ≤ 0.5; that for U16G C49U C60A C61A, ≤ 0.5; that for U8C A21G C46U C62U, 0.699.
For the variant G10A A14G C27U A40C U47A G48C, the yeast fitness is ≤ 0.5.
Regarding G6A C60G, the yeast fitness worked out at 0.601.
For C29U C49U C61A, the yeast fitness is ≤ 0.5.
With U7A C24U C33A G50A A65C, the yeast fitness was ≤ 0.5.
The result for U32A U64A A65U reads 0.961; that for G6C G12A A21G C66U, ≤ 0.5.
In the case of C11A C22U G44C C60U A69G, the yeast fitness was found to be 0.597.
For U8A U28A C31G A65U A69C, the yeast fitness is ≤ 0.5.
As for C22U G67A, the yeast fitness came out at 0.78.
The result for A45C C49A A65U reads ≤ 0.5.
On to G25A C62G, for which the yeast fitness worked out at 0.855.
On to G9A A40U G51C C66U G67U, for which the yeast fitness is ≤ 0.5.
In the case of C29G U35A, the yeast fitness is 0.582.
Consider A14C C30G C46U G48A U54G, for which the yeast fitness is ≤ 0.5.
The value for C5G U7A C27A C29A was ≤ 0.5; that for C4U A15C C29U U54C C61G G63A was ≤ 0.5.
As to A14C C55A A69C, the yeast fitness is ≤ 0.5.
On to C4G U28G C30A A43C C61G, for which the yeast fitness is 0.571.
For C11U A57G A69U, the yeast fitness was determined as 0.718.
The result for G25A C29A A57C A70G reads ≤ 0.5; that for U8A U26G C29A C46U G58A G63A, ≤ 0.5.
As for U3A C5U C62A, the yeast fitness is ≤ 0.5.
With U8G G23C A37G A70G, the yeast fitness was found to be 0.631.
A43G U59A: the yeast fitness worked out at 0.797.
C4A U7C U26G A65C: the yeast fitness came to 0.59.
Turning to A21G G23A C27G G39C A45G, the yeast fitness was ≤ 0.5.
C31G U59C: the yeast fitness stood at 0.871.
The value for C5U G23A A36G was 0.618; that for C4U G39C C49U was 0.62.
Regarding C22U A40C C62U, the yeast fitness turned out to be 0.648.
For the variant G10A G23A U35G, the yeast fitness was ≤ 0.5.
C61U C62G: the yeast fitness was determined as 0.718.
With G18C C30G U32C, the yeast fitness was ≤ 0.5.
Regarding A20G G50C C61U, the yeast fitness is ≤ 0.5.
The value for C22U G58C C62G G63C was ≤ 0.5; that for U2C G48A A69C was 0.705; that for U2G C31U U53A was ≤ 0.5.
Turning to A15U C22U, the yeast fitness stood at 0.743.
The value for U32C C62U A69C was 1.15; that for U7C C27A C66A was ≤ 0.5.
Take A40C A43U: the yeast fitness was 0.986.
With C46A G56A A70G, the yeast fitness was 1.01.
The result for U2A C66U A70C reads 0.641.
In the case of U19C U26A G67C, the yeast fitness was 0.57.
As for C27G A42C, the yeast fitness was 0.586.
Consider C5U A40G G50C A57C G58C, for which the yeast fitness was ≤ 0.5.
On to C22G C24U G44A U53G, for which the yeast fitness was found to be 0.521.
Turning to U8G A21G, the yeast fitness is 0.582.
Regarding C27A C61U G68C, the yeast fitness was ≤ 0.5.
The result for U7A A21C U26A C30A A45G G52A reads 0.547; that for G12C A14C, 0.731; that for U8A C33U C66A, ≤ 0.5.
Regarding U28C A40G, the yeast fitness was 0.807.
As for C5A A21U C24U C27G, the yeast fitness was ≤ 0.5.
The result for U2C A21G G68A reads 0.864.
C5A A57C: the yeast fitness stood at 0.719.
As for G12A U26C, the yeast fitness worked out at 0.878.
With G10A A20G U26C G39A G50A, the yeast fitness was ≤ 0.5.
As to G52C C55G, the yeast fitness stood at 0.843.
As for A20G U59C, the yeast fitness was 0.972.
For the variant A20G U59A, the yeast fitness came out at 0.79.
The result for A15C C60U A69G reads ≤ 0.5; that for U7A U28A C61U U64A, ≤ 0.5; that for C5G A15U G41A G58A, ≤ 0.5.
The result for C5U A14G reads 0.77.
Consider C5U U64C, for which the yeast fitness came to 0.932.
On to G9A G25C C62U, for which the yeast fitness came to 0.712.
Turning to G18A G52A A65C, the yeast fitness was ≤ 0.5.
On to A20G U35C G56C G68C, for which the yeast fitness was ≤ 0.5.
For U64G A69G, the yeast fitness worked out at 0.789.
The value for C4G C5A C27U G68A was ≤ 0.5; that for G38A G48A G50A was ≤ 0.5; that for U28G C34U G38A was ≤ 0.5.
Regarding G23C U28G A42U U59A, the yeast fitness was ≤ 0.5.
The value for C24G U26A C60G was ≤ 0.5; that for G6A C11A C27G U35A A43U U54C A65G was ≤ 0.5; that for U19G U64A A65G G67U was 0.606.
Consider G18C C29U C49G, for which the yeast fitness was ≤ 0.5.
As to G23A U47C, the yeast fitness stood at 0.781.
With A20G C27U C33G A43G A57G C61U C62U, the yeast fitness is ≤ 0.5.
The value for C11A U16G C33U was ≤ 0.5; that for G48A C61A A65C was ≤ 0.5; that for C4U G10C G48C G56C was ≤ 0.5.
C11U C46U G67C: the yeast fitness came out at 0.608.
In the case of G6C U13G G18A G48C G68U, the yeast fitness is ≤ 0.5.
With C5U A37G U47G A69G, the yeast fitness is ≤ 0.5.
In the case of U2A U7C G25A A36U, the yeast fitness is ≤ 0.5.
In the case of U16C C49A G63A, the yeast fitness was ≤ 0.5.
U7A G12C U54G: the yeast fitness was found to be 0.673.
U7A U13A C49A: the yeast fitness was ≤ 0.5.
The value for C31G C49U G50C A69U was ≤ 0.5.
U3A G17A C22U A70C: the yeast fitness stood at 0.528.
As to G9C C11G G58A, the yeast fitness is ≤ 0.5.
For the variant G50A G67A, the yeast fitness was 0.818.
Regarding U8A U16A G23A C34U G39A G58C, the yeast fitness was found to be 0.559.
In the case of U26A A40U G58A A70C, the yeast fitness is ≤ 0.5.
Regarding A21G G48C C61G C62A C66U, the yeast fitness was ≤ 0.5.
With C11U A37U C60U, the yeast fitness is 0.539.
As to C24U A36U C60A, the yeast fitness is ≤ 0.5.
With A15U C60G A65U, the yeast fitness was ≤ 0.5.
Turning to U35C C60U C66U, the yeast fitness is ≤ 0.5.
C11G G25A C27U: the yeast fitness worked out at 0.687.
Turning to G10A U35C, the yeast fitness stood at 0.582.
A21G G23A G52C: the yeast fitness is ≤ 0.5.
As to C4U C11U G25C G41A A57C G58A, the yeast fitness was ≤ 0.5.
The result for G9A C11A C30A A42C G67C reads ≤ 0.5; that for G12A U47C A69U, 0.757; that for G51C C61G, 1.04.
As for A42G A69U, the yeast fitness was found to be 0.959.
Turning to G9C A37G, the yeast fitness is 0.623.
With G9A U19A, the yeast fitness was found to be 1.04.
Regarding C24A U32C C61G, the yeast fitness is ≤ 0.5.
With U16A G39A A42G C55A C62U, the yeast fitness was ≤ 0.5.
As for G44A C49A, the yeast fitness amounted to 0.635.
As to C33A C55U C61A, the yeast fitness stood at 0.559.
G12A A20G A45U C49G G52C: the yeast fitness is ≤ 0.5.
The value for U7A G12A C24U G25C A42U was ≤ 0.5; that for U2A C24G U32A U54C G56A was ≤ 0.5.
In the case of U32G A69U, the yeast fitness was determined as 0.711.
Consider U3A A20U C29G C49G G63C, for which the yeast fitness was ≤ 0.5.
Regarding C5G G38A U59C, the yeast fitness is ≤ 0.5.
As to G9U G39C A70C, the yeast fitness was ≤ 0.5.
As for G25A C30U C62U, the yeast fitness came to 0.583.
Regarding A15U A21C C29A U32A, the yeast fitness was determined as 0.728.
The result for A14U G63A reads ≤ 0.5; that for G23U C24G C27U C62G C66G, ≤ 0.5.
